Measured values reported in article PMC5006629 (Chemical & pharmaceutical bulletin, 2013).
Read-outs that look alike come from different tables or passages of the source.

What was measured:
[1] = tested on: human HT-29 colon tumor cell line; assay: HT-29 tumor cell growth inhibition; format: cell-based
How it was run: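 Human HT-29 colon tumour cells. Two-stage screen: test compounds first tested at one concentration in triplicate for % growth inhibition.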

PDE3B = PDE3B (Homo sapiens, UniProt Q13370); format: biochemical
[2] = Homo sapiens, HT-29, read-out: HT-29 growth inhibition: IC50
[3] = read-out: % PDE3 inhibition at 50 μM, cAMP, substrate cAMP, 50 μM
[4] = read-out: % PDE3 inhibition at 50 μM, cGMP, substrate cGMP, 50 μM
[5] = PDE3 inhibition IC50, cAMP, substrate cAMP
[6] = PDE3 inhibition IC50, cGMP, substrate cGMP

Chain of PDE3B (Q13370 whole entry): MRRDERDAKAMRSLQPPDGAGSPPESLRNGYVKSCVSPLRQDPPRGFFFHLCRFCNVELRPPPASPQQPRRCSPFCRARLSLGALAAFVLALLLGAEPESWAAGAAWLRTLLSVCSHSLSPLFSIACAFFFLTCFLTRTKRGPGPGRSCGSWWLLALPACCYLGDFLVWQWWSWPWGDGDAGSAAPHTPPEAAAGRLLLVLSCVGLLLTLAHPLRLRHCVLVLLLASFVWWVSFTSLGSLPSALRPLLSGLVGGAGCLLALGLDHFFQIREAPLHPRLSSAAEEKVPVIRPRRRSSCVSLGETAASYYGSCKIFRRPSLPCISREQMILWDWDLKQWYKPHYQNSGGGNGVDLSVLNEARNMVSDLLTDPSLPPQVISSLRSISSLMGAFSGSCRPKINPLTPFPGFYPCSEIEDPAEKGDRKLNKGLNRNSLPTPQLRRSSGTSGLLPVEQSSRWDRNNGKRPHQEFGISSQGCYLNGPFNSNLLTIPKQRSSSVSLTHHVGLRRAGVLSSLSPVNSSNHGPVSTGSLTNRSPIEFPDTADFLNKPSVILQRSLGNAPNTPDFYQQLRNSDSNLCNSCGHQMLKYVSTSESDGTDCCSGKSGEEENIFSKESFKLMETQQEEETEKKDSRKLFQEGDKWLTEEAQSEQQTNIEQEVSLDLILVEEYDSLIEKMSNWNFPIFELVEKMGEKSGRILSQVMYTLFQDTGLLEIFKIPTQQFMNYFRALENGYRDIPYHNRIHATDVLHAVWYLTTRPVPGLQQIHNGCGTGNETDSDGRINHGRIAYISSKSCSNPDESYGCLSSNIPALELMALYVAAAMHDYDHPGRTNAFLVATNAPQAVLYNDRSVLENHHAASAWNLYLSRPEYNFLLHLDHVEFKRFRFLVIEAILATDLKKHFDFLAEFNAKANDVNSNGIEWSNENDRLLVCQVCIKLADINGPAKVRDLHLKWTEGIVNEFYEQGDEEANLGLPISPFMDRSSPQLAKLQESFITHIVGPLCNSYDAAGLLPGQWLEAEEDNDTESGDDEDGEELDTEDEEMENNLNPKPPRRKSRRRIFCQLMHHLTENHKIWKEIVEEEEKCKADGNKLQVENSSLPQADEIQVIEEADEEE

Compound | induction of apoptosis to the HT-29 cell line (in words) ([1]; HT-29 cell line, positive control) | IC50 [1, 2] | inhibition at 50 µM (PDE3B; [3]) | inhibition at 50 µM (PDE3B; [4]) | IC50 (PDE3B; [5]) | IC50 (PDE3B; [6]) | PDE3 inhibition with cAMP as substrate (in words) (PDE3B; substrate cAMP) | HT-29 growth inhibition: % Growth inhibition at 50 μM ([1]; HT-29 colorectal cancer cell line, 50 μM, triplicate) | IC50 ([1]; read-out: HT-29 growth inhibition: IC50, HT-29 colorectal cancer cell line, 10 concentrations) | % PDE3 inhibition at 50 μM, cAMP (PDE3B; substrate cAMP, 50 μM) | % PDE3 inhibition at 50 μM, cGMP (PDE3B; substrate cGMP, 50 μM)
Cc1[nH]c(=O)c(C#N)cc1-c1ccncc1 [Milrinone, reference compound] | inactivity | > 50 µM | 77% | 95% |  |  |  |  |  |  | 
N#Cc1c(-c2ccccc2Cl)cc(-c2ccccc2Br)[nH]c1=O [Compound 5, 6-(2-Bromophenyl)-4-(2-chlorophenyl)-2-oxo-1,2-dihydropyridine-3-carbonitrile] |  | 10.4 µM | 77% | 75% | 6.2 µM | 10.5 µM |  |  |  |  | 
COc1ccccc1-c1cc(-c2cccc(Br)c2)nc2nc[nH]c(=O)c12 [Compound 7, 7-(3-Bromophenyl)-5-(2-methoxyphenyl)pyrido[2,3-d]pyrimidin-4(3H)-one] |  | 1.34 µM | 62% | 78.6% | 24.2 µM | 10.8 µM |  |  |  |  | 
CCOc1ccccc1-c1cc(-c2cccc(Br)c2)nc2ncnc(N)c12 [Compound 6, 7-(3-Bromophenyl)-5-(2-ethoxyphenyl)pyrido[2,3-d]pyrimidin-4-amine] |  | 18.3 µM | 48% | 85% |  | 10.9 µM | did not inhibit PDE3 |  |  |  | 
CCOc1ccccc1-c1cc(-c2cccc(Br)c2)nc(N)c1C#N [Compound 2, 2-Amino-6-(3-bromophenyl)-4-(2-ethoxyphenyl)nicotinonitrile] |  | 43 µM |  | ≤ 50% |  |  |  |  |  |  | 
COc1ccccc1-c1cc(-c2cccc(Br)c2)nc(N)c1C#N [Compound 1, 2-Amino-6-(3-bromophenyl)-4-(2-methoxyphenyl)nicotinonitrile] |  |  | ≤ 50% | 105% |  | 4 µM |  |  |  |  | 
6-(2-Bromophenyl)-4-(2-ethoxyphenyl)-2-oxo-1,2-dihydropyridine-3-carbonitrile [Compound 4] |  |  |  |  |  |  |  | 68% | 15.5 µM | 70% | 72%
COc1ccccc1-c1cc(-c2ccc(-c3ccc(Br)cc3)cc2)nc(N)c1C#N [Compound 3, 2-Amino-6-(4′-bromobiphenyl-4-yl)-4-(2-methoxyphenyl)nicotinonitrile] |  | 32 µM | 55% | 85% | 35.6 µM | 13.4 µM |  |  |  |  | 
